Data on 19 compounds can be found in ChEMBL document CHEMBL1157027, “The identification of 8,9-dimethoxy-5-(2-aminoalkoxy-pyridin-3-yl)-benzo[c][2,7]naphthyridin-4-ylamines as potent inhibitors of 3-phosphoinositide-dependent kinase-1 (PDK-1)” (Eur J Med Chem, 2010).

Test [1] deals with T1, 3-phosphoinositide-dependent protein kinase 1 (Homo sapiens, UniProt O15530).
T1 sequence (O15530 whole entry): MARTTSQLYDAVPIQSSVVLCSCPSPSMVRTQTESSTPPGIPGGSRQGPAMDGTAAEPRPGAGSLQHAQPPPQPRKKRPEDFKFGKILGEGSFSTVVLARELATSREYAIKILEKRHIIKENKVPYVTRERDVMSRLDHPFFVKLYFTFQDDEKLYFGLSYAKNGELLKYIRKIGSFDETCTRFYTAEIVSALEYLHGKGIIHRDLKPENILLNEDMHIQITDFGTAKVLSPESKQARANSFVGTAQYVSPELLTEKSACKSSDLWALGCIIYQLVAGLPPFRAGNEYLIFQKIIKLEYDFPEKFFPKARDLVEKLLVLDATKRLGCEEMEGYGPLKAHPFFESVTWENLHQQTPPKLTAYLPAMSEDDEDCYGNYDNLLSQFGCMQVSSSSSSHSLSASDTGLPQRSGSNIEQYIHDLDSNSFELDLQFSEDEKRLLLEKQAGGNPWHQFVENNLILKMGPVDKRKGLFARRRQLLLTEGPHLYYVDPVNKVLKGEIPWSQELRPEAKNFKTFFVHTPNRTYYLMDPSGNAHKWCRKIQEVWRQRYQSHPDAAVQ
The experiment in a line: Inhibition of human GST-tagged-PDK1 expressed in HEK293 cells. The test is classed as cell-based.

Test [2] is described as follows: Inhibition of PKA. The essentials:
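PKA activity was measured with the Z'-LYTE kinase assay, run per the manufacturer's protocol at 100 uM ATP. IC50 values are given in nM.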

Test [3] has as its target RAC-alpha serine/threonine-protein kinase (Homo sapiens, UniProt P31749). Description: Inhibition of AKT.
The target in test [4] is Ribosomal protein S6 kinase beta-1 (Homo sapiens, UniProt P23443). The experiment in a line: Inhibition of p70S6K.
Chain of Ribosomal protein S6 kinase beta-1 (P23443 whole entry): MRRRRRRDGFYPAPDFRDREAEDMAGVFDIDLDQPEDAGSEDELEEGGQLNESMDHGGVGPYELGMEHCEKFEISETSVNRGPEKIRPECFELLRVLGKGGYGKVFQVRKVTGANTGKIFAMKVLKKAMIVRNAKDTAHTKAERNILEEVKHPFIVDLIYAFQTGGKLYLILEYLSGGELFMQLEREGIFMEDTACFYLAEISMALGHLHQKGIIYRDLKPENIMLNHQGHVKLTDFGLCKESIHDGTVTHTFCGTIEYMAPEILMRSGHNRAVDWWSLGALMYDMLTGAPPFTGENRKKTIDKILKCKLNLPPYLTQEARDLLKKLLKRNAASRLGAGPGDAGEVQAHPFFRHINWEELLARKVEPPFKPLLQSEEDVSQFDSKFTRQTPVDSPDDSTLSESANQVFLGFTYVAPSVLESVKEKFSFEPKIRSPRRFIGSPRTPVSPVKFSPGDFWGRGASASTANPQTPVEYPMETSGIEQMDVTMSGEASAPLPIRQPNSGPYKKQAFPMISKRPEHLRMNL

Chain of RAC-alpha serine/threonine-protein kinase (P31749 whole entry): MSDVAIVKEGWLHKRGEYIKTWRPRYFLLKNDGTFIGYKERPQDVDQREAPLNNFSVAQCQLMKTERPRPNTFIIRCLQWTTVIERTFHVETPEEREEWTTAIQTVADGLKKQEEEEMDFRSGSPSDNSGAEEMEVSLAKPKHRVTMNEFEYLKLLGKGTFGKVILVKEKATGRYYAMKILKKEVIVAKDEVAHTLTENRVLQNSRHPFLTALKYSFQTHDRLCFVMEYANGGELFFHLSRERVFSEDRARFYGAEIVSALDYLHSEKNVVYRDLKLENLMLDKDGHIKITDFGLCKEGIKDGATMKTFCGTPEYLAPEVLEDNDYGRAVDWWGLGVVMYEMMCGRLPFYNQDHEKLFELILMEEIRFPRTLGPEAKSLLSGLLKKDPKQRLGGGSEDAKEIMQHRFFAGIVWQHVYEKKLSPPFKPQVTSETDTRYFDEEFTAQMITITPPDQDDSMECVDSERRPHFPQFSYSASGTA

As usually defined, the IC50 is the point on the concentration scale where inhibition reaches its midpoint. Low readings indicate higher potency, high ones lower potency. With `CC[C@@H](N)COc1cncc(-c2cc3c(cnc4cc(OC)c(OC)cc43)c(N)n2)c1`, the IC50 came to 0.003 µM in test [1], 0.045 µM in test [2], 0.318 µM in test [3] and 0.072 µM in test [4].

As for `COc1cc2ncc3c(N)nc(-c4cncc(OC[C@@H](N)CC(C)C)c4)cc3c2cc1OC`, the IC50 in test [1] was 0.014 µM; in test [2], 0.113 µM; in test [3], 0.905 µM; in test [4], 0.219 µM.

As for `COc1cc2ncc3c(N)nc(-c4cncc(OC[C@H](N)CC(C)C)c4)cc3c2cc1OC`, the IC50 in test [1] turned out to be 0.018 µM; in test [2], 0.385 µM; in test [3] it was 1.39 µM; in test [4] it was 0.443 µM.

In the case of `COc1cc2ncc3c(N)nc(-c4cncc(OCCN)c4)cc3c2cc1OC`, the values for the IC50 in test [2], in test [3] and in test [4] were 0.066 µM, 0.402 µM and 0.08 µM, respectively.

With `COc1cc2ncc3c(N)nc(-c4cncc(OC[C@H](C)N)c4)cc3c2cc1OC`, it took 0.123 µM to reach half-maximal inhibition in test [2] (IC50). This lies in the sub-micromolar range.

Take `COc1cc2ncc3c(N)nc(-c4cncc(OC[C@H](N)Cc5cccc(C(F)(F)F)c5)c4)cc3c2cc1OC`: the midpoint of inhibition in test [2], the IC50, lay at 0.142 µM.

Take `COc1cc2ncc3c(N)nc(-c4cncc(OC[C@H](N)Cc5ccccc5)c4)cc3c2cc1OC`: the IC50 in test [2] is under 0.031 µM; in test [3] it was 0.259 µM.

Turning to `COc1cc2ncc3c(N)nc(-c4cncc(OC[C@@H](N)Cc5c[nH]c6ccccc56)c4)cc3c2cc1OC`, the figures for the IC50 in test [2], in test [3] and in test [4] were 0.054 µM, 0.302 µM and 0.077 µM, respectively.

For `COc1cc2ncc3c(N)nc(-c4cncc(OC[C@@H](N)Cc5ccc(F)cc5)c4)cc3c2cc1OC`, the concentration for half-maximal inhibition (IC50) was found to be 0.032 µM in test [2], 0.183 µM in test [3] and 0.021 µM in test [4].

Regarding `COc1cc2ncc3c(N)nc(-c4cncc(OC[C@H](N)Cc5ccc(F)cc5)c4)cc3c2cc1OC`, the IC50 in test [2] came to 0.036 µM; in test [3], 0.251 µM.

As to `COc1cc2ncc3c(N)nc(-c4cncc(OC[C@@H](N)Cc5ccccc5Cl)c4)cc3c2cc1OC`, the figures for the IC50 in test [2] and in test [3] were 0.079 µM and 0.793 µM, respectively.

Take `COc1cc2ncc3c(N)nc(-c4cncc(OC[C@@H](N)Cc5cccc(Cl)c5)c4)cc3c2cc1OC`: the IC50 in test [2] is 0.018 µM; in test [3] it was 0.078 µM.

Turning to `COc1cc2ncc3c(N)nc(-c4cncc(OC[C@@H](N)Cc5ccccc5)c4)cc3c2cc1OC`, the IC50 was 0.077 µM in test [2], 0.261 µM in test [3] and 0.107 µM in test [4].

Turning to `COc1cc2ncc3c(N)nc(-c4cncc(OC[C@H](N)Cc5c[nH]c6ccccc56)c4)cc3c2cc1OC`, the results for the IC50 in test [2] and in test [3] were 0.12 µM and 1.32 µM, respectively.

On to `COc1cc2ncc3c(N)nc(-c4cncc(OC[C@@H](C)N)c4)cc3c2cc1OC`, for which the results for the IC50 in test [1] and in test [2] were 0.003 µM and 0.086 µM, respectively.

Regarding `CC[C@H](N)COc1cncc(-c2cc3c(cnc4cc(OC)c(OC)cc43)c(N)n2)c1`, the IC50 in test [2] was 0.059 µM; in test [3], 0.422 µM; in test [4], 0.216 µM.

Take `COc1cc2ncc3c(N)nc(-c4cncc(OC[C@@H](N)Cc5ccc(Cl)c(Cl)c5)c4)cc3c2cc1OC`: the IC50 in test [2] is 0.041 µM.

Regarding `COc1cc2ncc3c(N)nc(-c4cncc(OC[C@@H](N)Cc5ccncc5)c4)cc3c2cc1OC`, the half-inhibitory concentration (IC50) is 0.009 µM in test [1], 0.138 µM in test [2], 1.75 µM in test [3] and 0.343 µM in test [4].

Turning to `COc1cc2ncc3c(N)nc(-c4cncc(OC[C@@H](N)Cc5cccc(C(F)(F)F)c5)c4)cc3c2cc1OC`, the values for the IC50 in test [2], in test [3] and in test [4] were 0.068 µM, 0.209 µM and 0.182 µM, respectively.
